“Also recorded” adds a separate entry of the source. Where two headings read alike, the source gives them in different places. Blank lines part the entries; values can stand above or below the molecule they belong to. Non-standard residues stand in square brackets, D forms with d.
Legend:
[1] = biological target: T1, mMC3R (Mus musculus, UniProt P33033); assay: AlphaScreen cAMP antagonist assay; format: cell-based; settings: for antagonist activity at the mMC3R: at the concentrations examined in this study
[2] = biological target: T2, mMC5R (Mus musculus, UniProt P41149); format: cell-based; settings: for mMC5R inverse agonist potency compared within series: fold less potent than KAF2039-9, the most potent inverse agonist; for mMC5R maximal decrease in basal activity at the plateau: sigmoidal dose-response, relative to basal
[3] = biological target: T3, mMC1R (Mus musculus, UniProt Q01727); settings: for mMC1R percent activation at 100 μM: no sigmoidal dose-response, relative to NDP-MSH; for agonist activity at the MC1R: up to 100 μM
[4] = system: Male Wildtype (WT) mice; assay: Mouse feeding study, intrathecal injection: cumulative food intake; format: in vivo
Summary of the method: (§1)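 Eight male WT mice, 24 weeks old, singly housed, ad libitum chow, reversed 12 h light/dark (lights off 12:00pm), 23–25°C. Crossover, non-fasting; single IT injection 2 h before lights out of 2 nmol/5 μL (20% solutol stock diluted in ddH2O) or matched vehicle; 7 days between treatments. Food and body weight at 2–72 h; two-factor repeated-measures ANOVA (drug × time).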

[5] = Mouse feeding study, intrathecal injection: body weight; format: in vivo; settings: male WT mice, 2 nmol, up to 72 hours post-injection
Summary of the method: as §1

[6] = system: MC3R; settings: unable to bind at up to this concentration; cited from earlier work
[7] = system: MC4R; settings: unable to bind at up to this concentration; cited from earlier work
[8] = system: MC1R; settings: read-out: MC1R agonist EC50; cited from earlier work
[9] = biological target: T4, mMC4R (Mus musculus, UniProt P56450); settings: cited from earlier work
[10] = biological target: T1, mMC3R; settings: highest concentrations of antagonist assayed; cited from earlier work
[11] = biological target: mouse melanocortin-4 receptor (mouse) (UniProt P56450)
[12] = biological target: T4, mMC4R; assay: AlphaScreen cAMP antagonist assay; format: cell-based
[13] = biological target: mouse melanocortin-1 receptor (mouse) (UniProt Q01727)
[14] = biological target: T3, mMC1R; settings: read-out: mMC1R Agonist EC50; previously published peptide; cited from earlier work
[15] = biological target: T1, mMC3R; settings: previously published peptide, cited from earlier work
[16] = biological target: T4, mMC4R; settings: cited from earlier work; remark: listed apart in the source
[17] = biological target: T2, mMC5R; settings: read-out: mMC5R Inverse Agonist EC50; previously published peptide; cited from earlier work
[18] = Schild analysis with NDP-MSH, < 5.5 = no antagonist potency at up to 10,000 nM

T4 sequence (P56450 whole entry): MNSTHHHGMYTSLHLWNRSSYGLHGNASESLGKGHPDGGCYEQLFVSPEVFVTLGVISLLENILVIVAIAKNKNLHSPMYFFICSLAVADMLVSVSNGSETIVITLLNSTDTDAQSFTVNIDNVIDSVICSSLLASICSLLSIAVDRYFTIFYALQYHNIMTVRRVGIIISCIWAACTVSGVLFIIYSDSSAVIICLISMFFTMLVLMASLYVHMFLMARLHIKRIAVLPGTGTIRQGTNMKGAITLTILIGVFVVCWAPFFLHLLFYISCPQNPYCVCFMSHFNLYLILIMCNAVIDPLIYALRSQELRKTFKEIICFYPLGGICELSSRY
T1 sequence (P33033 whole entry): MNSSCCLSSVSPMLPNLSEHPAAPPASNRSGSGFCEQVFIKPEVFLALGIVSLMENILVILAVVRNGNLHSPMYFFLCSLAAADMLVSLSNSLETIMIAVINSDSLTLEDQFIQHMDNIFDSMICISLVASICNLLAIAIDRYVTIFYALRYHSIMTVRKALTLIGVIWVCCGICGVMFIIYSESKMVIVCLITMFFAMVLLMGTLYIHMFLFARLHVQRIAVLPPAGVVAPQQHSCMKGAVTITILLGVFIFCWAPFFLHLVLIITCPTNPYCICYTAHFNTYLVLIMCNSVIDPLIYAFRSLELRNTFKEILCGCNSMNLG
T2 sequence (P41149 whole entry): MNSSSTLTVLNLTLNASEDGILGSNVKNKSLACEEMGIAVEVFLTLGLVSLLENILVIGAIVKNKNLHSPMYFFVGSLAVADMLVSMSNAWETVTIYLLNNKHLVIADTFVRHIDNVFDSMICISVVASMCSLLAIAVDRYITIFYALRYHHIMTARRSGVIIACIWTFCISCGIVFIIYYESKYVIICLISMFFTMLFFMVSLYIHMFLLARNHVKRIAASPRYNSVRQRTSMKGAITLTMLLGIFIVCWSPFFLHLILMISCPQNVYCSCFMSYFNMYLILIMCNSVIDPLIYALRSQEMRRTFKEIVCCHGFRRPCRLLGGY
T3 sequence (Q01727 whole entry): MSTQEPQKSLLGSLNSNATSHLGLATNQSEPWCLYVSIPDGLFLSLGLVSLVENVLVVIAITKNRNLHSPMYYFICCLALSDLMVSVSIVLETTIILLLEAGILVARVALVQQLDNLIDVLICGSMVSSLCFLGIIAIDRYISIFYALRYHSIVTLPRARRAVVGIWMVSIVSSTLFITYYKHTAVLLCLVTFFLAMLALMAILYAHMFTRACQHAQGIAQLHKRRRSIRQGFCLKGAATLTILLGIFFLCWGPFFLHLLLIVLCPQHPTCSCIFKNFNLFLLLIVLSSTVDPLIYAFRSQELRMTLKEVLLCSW
Chain of mouse melanocortin-4 receptor (mouse) (P56450 whole entry): as the sequence (P56450 whole entry) above
Chain of mouse melanocortin-1 receptor (mouse) (Q01727 whole entry): as the sequence (Q01727 whole entry) above

Molecule: C[C@@H]1NC(=O)[C@H](CC(N)=O)NC(=O)[C@H](Cc2ccccc2)NC(=O)[C@H](Cc2ccccc2)NC(=O)[C@H](CCCNC(=N)N)NC(=O)[C@@H]2CCCN2C(=O)[C@H]2CCCN2C(=O)CNC1=O [Compound 2, c[Pro-Arg-Phe-Phe-Asn-Ala-Gly-DPro]]
antagonist activity at the mMC3R [1]: not observed
mMC5R percent decrease in receptor activity compared to basal at 100 μM ([2]; 100 μM, no plateau): −25% @ 100 μM
mMC1R percent activation at 100 μM [3]: 60% @ 100 μM
agonist activity at the MC1R [3]: partially stimulate

Molecule: C[C@@H]1NC(=O)[C@H](CC(N)=O)NC(=O)[C@H](Cc2ccccc2)NC(=O)[C@H](Cc2ccccc2)NC(=O)[C@H](CCCNC(=N)N)NC(=O)[C@@H]2CCCN2C(=O)[C@H]2CCCN2C(=O)[C@H](CO)NC1=O [Compound 3, c[Pro-Arg-Phe-Phe-Asn-Ala-Ser-DPro]]
mMC5R percent decrease in receptor activity compared to basal at 100 μM ([2]; 100 μM, no plateau): −55% @ 100 μM
mMC5R percent decrease in receptor activity compared to basal at 100 μM ([2]; 100000.0): −55%
mMC1R percent activation at 100 μM [3]: 35% @ 100 μM
agonist activity at the MC1R [3]: partially stimulate

Molecule: C[C@@H]1NC(=O)[C@H](CC(N)=O)NC(=O)[C@H](Cc2ccccc2)NC(=O)[C@H](Cc2ccccc2)NC(=O)[C@H](CCCNC(=N)N)NC(=O)[C@@H]2CCCN2C(=O)[C@H]2CCCN2C(=O)[C@H](CCCCN)NC1=O [Compound 4, c[Pro-Arg-Phe-Phe-Asn-Ala-Lys-DPro]]
mMC5R percent decrease in receptor activity compared to basal at 100 μM ([2]; 100 μM, no plateau): −40% @ 100 μM
mMC5R percent decrease in receptor activity compared to basal at 100 μM ([2]; 100000.0): −40%

Molecule: CC(C)C[C@@H]1NC(=O)[C@H](C)NC(=O)[C@H](CC(N)=O)NC(=O)[C@H](Cc2ccccc2)NC(=O)[C@H](Cc2ccccc2)NC(=O)[C@H](CCCNC(=N)N)NC(=O)[C@@H]2CCCN2C(=O)[C@H]2CCCN2C1=O [Compound 6, c[Pro-Arg-Phe-Phe-Asn-Ala-Leu-DPro]]
antagonist activity at the mMC3R [1]: not observed
mMC5R percent decrease in receptor activity compared to basal at 100 μM ([2]; 100 μM, no plateau): −35% @ 100 μM

Molecule: CCCC[C@@H]1NC(=O)[C@H](C)NC(=O)[C@H](CC(N)=O)NC(=O)[C@H](Cc2ccccc2)NC(=O)[C@H](Cc2ccccc2)NC(=O)[C@H](CCCNC(=N)N)NC(=O)[C@@H]2CCCN2C(=O)[C@H]2CCCN2C1=O [Compound 7, c[Pro-Arg-Phe-Phe-Asn-Ala-Nle-DPro]]
mMC5R percent decrease in receptor activity compared to basal at 100 μM ([2]; 100 μM, no plateau): −35% @ 100 μM
mMC5R percent decrease in receptor activity compared to basal at 100 μM ([2]; 100000.0): –35%
cumulative food intake vs vehicle ([4]; 2 nmol IT single injection, 2 and 6 hours post-injection): ate significantly more food
food intake trend vs vehicle ([4]; 2 nmol IT, up to 72 hours post-injection, listed as KAF2039-7): prolonged trend of increased food intake; also recorded: strong trend in increased food intake; also recorded: trend exhibited out until 72 hours post-injection
main effect of drug on food intake, two-factor repeated measures ANOVA ([4]; 2 nmol, first 72 hours post-injection): main effect of drug
mouse body weight vs vehicle [5]: main effect of drug
mouse body weight vs vehicle ([5]; listed as KAF2039-7): treated animals weighing more than control animals

Molecule: C[C@@H]1NC(=O)[C@H](CC(N)=O)NC(=O)[C@H](Cc2ccccc2)NC(=O)[C@H](Cc2ccccc2)NC(=O)[C@H](CCCNC(=N)N)NC(=O)[C@@H]2CCCN2C(=O)[C@H]2CCCN2C(=O)[C@H](Cc2c[nH]c3ccccc23)NC1=O [Compound 8, c[Pro-Arg-Phe-Phe-Asn-Ala-Trp-DPro]]
mMC5R inverse agonist potency compared within series [2]: equipotent to each other
mMC5R maximal decrease in basal activity at the plateau [2]: −20%
mMC1R partial agonist maximal percent activated [3]: 50%

Molecule: C[C@@H]1NC(=O)[C@H](CC(N)=O)NC(=O)[C@H](Cc2ccccc2)NC(=O)[C@H](Cc2ccccc2)NC(=O)[C@H](CCCNC(=N)N)NC(=O)[C@@H]2CCCN2C(=O)[C@H]2CCCN2C(=O)[C@H](Cc2ccc(O)cc2)NC1=O [Compound 9, c[Pro-Arg-Phe-Phe-Asn-Ala-Tyr-DPro]]
mMC5R percent decrease in receptor activity compared to basal at 100 μM ([2]; 100 μM, no plateau): −40% @ 100 μM

Molecule: C[C@@H]1NC(=O)[C@H](CC(N)=O)NC(=O)[C@H](Cc2ccccc2)NC(=O)[C@H](Cc2ccccc2)NC(=O)[C@H](CCCNC(=N)N)NC(=O)[C@@H]2CCCN2C(=O)[C@H]2CCCN2C(=O)[C@H](CC2CCCCC2)NC1=O [Compound 10, c[Pro-Arg-Phe-Phe-Asn-Ala-Cha-DPro]]
mMC5R inverse agonist potency compared within series [2]: 5 fold
mMC5R maximal decrease in basal activity at the plateau [2]: −20%

Molecule: C[C@@H]1NC(=O)[C@H](CC(N)=O)NC(=O)[C@H](Cc2ccccc2)NC(=O)[C@H](Cc2ccccc2)NC(=O)[C@H](CCCNC(=N)N)NC(=O)[C@@H]2CCCN2C(=O)[C@H]2CCCN2C(=O)[C@H](CCc2ccccc2)NC1=O [Compound 11, c[Pro-Arg-Phe-Phe-Asn-Ala-hPhe-DPro]]
mMC5R inverse agonist potency compared within series [2]: equipotent to each other
mMC5R maximal decrease in basal activity at the plateau [2]: −20%
mMC5R maximal decrease in basal activity at the plateau ([2]; listed as KAF2039-13): 20%

Molecule: H-Ser-Arg-Phe-Phe-Asn-Ala-Phe-Ser-OH (H-SRFFNAFS-OH)
binding to the MC3R [6]: > 20 µM
binding to the MC4R [7]: > 20 µM

Molecule: H-Tyr-c[Cys-Arg-Phe-Phe-Asn-Ala-Phe-Cys]-Tyr-OH [AGRP[109-118]]
EC50 [8]: 3000 nM
antagonist pA2 at the mMC4R [9]: 6.8
antagonist potency at the mMC3R [10]: does not possess an antagonist potency at the mMC3R that is quantifiable

agonist EC50, cAMP AlphaScreen, HEK293 cells stably expressing mMC4R [11]: 0.35 nM
Molecule: NDP-MSH (4-Norleucine-7-D-Phenylalanine): Ac-Ser-Tyr-Ser-Nle-Glu-His-DPhe-Arg-Trp-Gly-Lys-Pro-Val-NH2 (peptide)

mMC3R Antagonist pA2 [1, 18]: < 5.5
antagonist activity at the mMC3R [1]: not observed
mMC4R Antagonist pA2 [12, 18]: < 5.5
antagonist potency at the mMC4R ([12]; at the concentrations used in this study): not measurable
mMC5R percent decrease in receptor activity compared to basal at 100 μM ([2]; 100 μM, no plateau): −25% @ 100 μM
mMC5R percent decrease in receptor activity compared to basal at 100 μM ([2]; 100 μM, no plateau, listed as Asp^7): -25%
mMC1R percent activation at 100 μM [3]: 40% @ 100 μM
agonist activity at the MC1R [3]: partially stimulate
Molecule: c[Pro-Arg-Phe-Phe-Asn-Ala-Asp-DPro] (cyclo(PRFFNAD[dP]); SMILES C[C@@H]1NC(=O)[C@H](CC(N)=O)NC(=O)[C@H](Cc2ccccc2)NC(=O)[C@H](Cc2ccccc2)NC(=O)[C@H](CCCNC(=N)N)NC(=O)[C@@H]2CCCN2C(=O)[C@H]2CCCN2C(=O)[C@H](CC(=O)O)NC1=O) [Compound 5]

partial agonist: maximal percent activated, cAMP AlphaScreen, HEK293 cells [13]: 50%
Molecule: c[Pro-Arg-Phe-Phe-Asn-Ala-Trp-DPro] (peptide)

Molecule: hAGRP(87-132): Human agouti-related protein fragment 87-132, antagonist of MC3R and MC4R; previously published peptide
EC50 [14]: > 100000 nM
mMC3R Antagonist pA2 [15]: 8.9±0.2
Ki ([15]; read-out: mMC3R Antagonist Ki): 1.3 nM
selectivity for the MC4R (vs MC3R) [16]: equipotent
mMC4R Antagonist pA2 ([16]; previously published peptide): 9.4±1.0
Ki ([16]; read-out: mMC4R Antagonist Ki, previously published peptide): 0.4 nM
EC50 [17]: > 100000 nM
